The values below come from ChEMBL document CHEMBL3860076, “New inhibitors of tyrosyl-DNA phosphodiesterase I (Tdp 1) combining 7-hydroxycoumarin and monoterpenoid moieties” (Bioorg Med Chem, 2016).

The target of data set [1] is T1, Tyrosyl-DNA phosphodiesterase 1 (Homo sapiens, UniProt Q9NUW8). Briefly: Reversal of Tdp1-mediated drug resistance in human MCF7 cells assessed as camptothecin CC50 at 5 uM measured after 72 hrs by MTT assay (reference value: 1430 +/- 430 nM). It is filed as cell-based. The essentials: (§1)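 MCF-7 cells, about 2000 per well, were pre-incubated for 24 h at 37 °C in IMDM (5% CO₂). They were then given graded camptothecin concentrations together with a fixed 5 μM coumarin. After 72 h, viable cells were measured by MTT. Camptothecin CC50 was estimated with and without the coumarin.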

The target of data set [2] is T1, Tyrosyl-DNA phosphodiesterase 1.
The nature of data set [3]: Cytotoxicity against human RPMI8226 cells expressing low levels of Tdp1 assessed as reduction in cell viability up to 100 uM measured after 72 hrs by MTT assay. It is filed as toxicity, cell-based. The settings on record: rpmi-8226, 72 h. The essentials:
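RPMI 8226 human myeloma cells were seeded at about 2000 per well and treated with the coumarins. They were incubated at 37 °C in RPMI 1640 medium (5% CO₂). Viability was measured by MTT.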

A short description of data set [4]: Cytotoxicity against human MCF7 cells expressing Tdp1 assessed as reduction in cell viability up to 100 uM measured after 72 hrs by MTT assay. The conditions noted are these: mcf7, 72 h. It is filed as toxicity, cell-based. In a few lines: (§2)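 MCF-7 mammary adenocarcinoma cells, about 2000 per well, were pre-incubated for 24 h at 37 °C in IMDM (5% CO₂). They were then exposed to the coumarins over a dose series up to 100 μM. After 72 h, live cells were quantified by colorimetric MTT test. CC50 was read from the dose-response curve.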

The nature of data set [5]: Cytotoxicity against human MCF7 cells expressing Tdp1 assessed as reduction in cell viability measured after 72 hrs by MTT assay. The format is toxicity, cell-based. The conditions noted are these: for Activity: mcf7, 72 h. In a few lines:
as §2

For data set [6], the target named is T1, Tyrosyl-DNA phosphodiesterase 1. Description: Reversal of Tdp1-mediated drug resistance in human MCF7 cells assessed as fold reduction in camptothecin CC50 at 5 uM measured after 72 hrs by MTT assay relative to camptothecin alone. The format is cell-based. The essentials:
as §1

The structures appear in SMILES notation. pIC50: −log10 of the molar value.

T1 sequence (Q9NUW8 whole entry): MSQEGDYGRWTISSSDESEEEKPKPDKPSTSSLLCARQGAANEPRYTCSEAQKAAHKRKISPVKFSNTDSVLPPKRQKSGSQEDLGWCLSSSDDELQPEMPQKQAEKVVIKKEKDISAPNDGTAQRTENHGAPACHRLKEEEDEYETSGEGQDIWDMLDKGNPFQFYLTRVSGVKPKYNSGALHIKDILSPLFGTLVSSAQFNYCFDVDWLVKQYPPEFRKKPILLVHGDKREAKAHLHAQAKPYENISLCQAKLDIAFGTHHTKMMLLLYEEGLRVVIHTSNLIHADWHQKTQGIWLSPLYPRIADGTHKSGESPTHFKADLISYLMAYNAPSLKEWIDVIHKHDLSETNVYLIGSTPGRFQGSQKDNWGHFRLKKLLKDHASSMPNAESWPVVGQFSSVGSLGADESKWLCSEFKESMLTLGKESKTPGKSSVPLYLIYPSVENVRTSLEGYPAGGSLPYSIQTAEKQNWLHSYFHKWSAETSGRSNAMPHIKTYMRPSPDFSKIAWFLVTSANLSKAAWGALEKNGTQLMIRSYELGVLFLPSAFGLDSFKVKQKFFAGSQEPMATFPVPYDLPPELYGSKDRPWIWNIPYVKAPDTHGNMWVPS

Turning to `CC1(C)[C@@H]2CC=C(COc3ccc4c5c(c(=O)oc4c3)CCCC5)[C@H]1C2`, the 50% cytotoxic concentration (CC50) in data set [1] is 0.41 µM. In data set [2], this compound had a pIC50 of 5.92. For the same compound, the Activity result in data set [3] and in data set [4] was “Non-Toxic” in each case.
On to `CC1(C)[C@H]2CC=C(COc3ccc4c5c(c(=O)oc4c3)CCC5)[C@@H]1C2`, for which the CC50 in data set [1] amounted to 0.33 µM. The compound also gave a pIC50 in data set [2] of 5.86. Further, the Activity result in data set [4] is “Non-Toxic”.
`COc1cc(COc2ccc3c4c(c(=O)oc3c2)CCC4)cc(OC)c1OC` gave a pIC50 in data set [2] below 5.00.
Regarding `CC1(C)[C@H]2CC=C(CCOc3ccc4c5c(c(=O)oc4c3)CCCC5)[C@@H]1C2`, the CC50 in data set [1] was 2.3 µM. Moreover, in data set [2], the negative-log IC50 (pIC50) was 5.84. In data set [5], the Activity entry was “Dose-dependent effect”.
Turning to `COc1cccc(COc2ccc3c(C)cc(=O)oc3c2)c1`, the pIC50 in data set [2] is below 5.00.
Still for that read-out and setting: to `COc1cc(COc2ccc3c4c(c(=O)oc3c2)CCCC4)cc(OC)c1OC` belongs below 5.00.
In turn, `CC1(C)[C@H]2CC=C(CCOc3ccc4c5c(c(=O)oc4c3)CCC5)[C@@H]1C2` had a pIC50 in data set [2] of 5.96. Also, the Activity entry in data set [5] is reported as “Dose-dependent effect”.
`Cc1cc(=O)oc2cc(OCC3=CC[C@@H]4C[C@H]3C4(C)C)ccc12`: the 50% cytotoxic concentration (CC50) in data set [1] came to 0.32 µM. The compound also showed a pIC50 in data set [2] of 5.37. Besides, the Activity result in data set [3] is given as “Non-Toxic”; in data set [5], “Toxic”.
Regarding `CC1(C)[C@@H]2CC=C(COc3ccc4c5c(c(=O)oc4c3)CCC5)[C@H]1C2`, the fold change (FC) in data set [6] is 8. Besides, the CC50 in data set [1] stood at 0.18 µM. The negative-log IC50 (pIC50) in data set [2] is 6.17. For the same compound, the Activity entry in data set [3] is on record as “Non-Toxic”. For the same compound, the CC50 at 72 h in data set [5] (MCF7 cells expressing Tdp1) is above 100 µM.
With `CC1(C)[C@H]2CC=C(COc3ccc4c5c(c(=O)oc4c3)CCCC5)[C@@H]1C2`, the pIC50 in data set [2] is 5.91. Besides, the Activity entry in data set [4] is given as “Non-Toxic”.
In data set [2], `COc1cccc(COc2ccc3c4c(c(=O)oc3c2)CCCC4)c1` gave a pIC50 of 5.31.
In the case of `Cc1cc(=O)oc2cc(OCC3=CC[C@H]4C[C@@H]3C4(C)C)ccc12`, the CC50 in data set [1] is 0.34 µM. Besides, in data set [2], the pIC50 is 5.81. For the same compound, the Activity result in data set [3] was “Non-Toxic”; in data set [5], “Toxic”.
`COc1cc(COc2ccc3c(C)cc(=O)oc3c2)cc(OC)c1OC` showed a pIC50 in data set [2] below 5.00.
